Results on three compounds are retold here after ChEMBL document CHEMBL1123282, “Antiinflammatory activity of substituted 6-hydroxypyrimido[2,1-f]purine-2,4,8(1H,3H,9H)-triones. Atypical nonsteroidal antiinflammatory agents” (J Med Chem, 1986).

The structures appear in SMILES notation.

Data set [1] relates to Rattus norvegicus. Description: Compound was tested for intestinal ulcerogenic effect in rats, activity expressed as ulcer incidence at a dose of 30 mg/kg. Type of data set: functional. An outline of the steps: (§1)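 Normal fed rats were gavaged once daily for three consecutive days at 10–300 mg/kg and killed 24 h after the last dose. Intestines were examined for ulcers, recording incidence per group of 8 and a lesion score (±SE).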

The nature of data set [2]: Plasma level data at a dose of 20 mg/kg, iv after 1 hr. Type of data set: ADME, organism-based. Also on record: dose 20 mg/kg, route intravenous. The settings on record: read-out: Plasma level. An outline of the steps: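 Male Lewis rats get a single iv or oral dose of the sodium salt, suspended in 0.4% (w/v) methyl cellulose. Plasma drug levels are measured by HPLC at the timed points and given as mean ± SD, n = 3.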

Data set [3] deals with Rattus norvegicus. Description: Compound was tested in vivo for antiinflammatory activity against chronic adjuvant arthritic rat by therapeutic inhibition 1 degree paw after peroral administration of 3 mg/kg of dose. Type of data set: functional. The settings on record: route oral.
The test system of data set [4] is Rattus norvegicus. Description: Compound was tested in vivo for antiinflammatory activity against chronic adjuvant arthritic rat by therapeutic inhibition 2 degree paw after peroral administration of 3 mg/kg of dose. It is filed as functional. The settings on record: route oral.
Data set [5] has as its system Rattus norvegicus. Nature of the data set: C(compound) was tested for intestinal Ulcerogenic effect in rats at a dose of 30 mg/kg. Type of data set: functional. An outline of the steps:
as §1

Take `CC(C)=CCc1c(O)n(Cc2ccc(F)cc2)c2nc3c(c(=O)n(C)c(=O)n3C)n2c1=O`: in data set [1], the Ulcer incidence is 0 number/group.

As for `CC(C)=CCc1c(O)n(Cc2ccccc2)c2nc3c(c(=O)n(C)c(=O)n3C)n2c1=O`, in data set [2], the concentration at 1 h turned out to be 74.7 µg/mL. Also, the inhibition in vivo at 3 mg/kg in data set [3] was 22%; in data set [4] it was 51%. In data set [5], `CCCc1c(O)n(Cc2ccc(F)cc2)c2nc3c(c(=O)n(C)c(=O)n3C)n2c1=O` registered a Ulcer incidence of 0 number/group.

As a reminder, the inhibition in vivo is the drop in the measured response relative to a control, in per cent.
